# Assay results from ChEMBL document CHEMBL4808195, “Discovery of heterocyclic substituted dihydropyrazoles as potent anticancer agents” (Bioorg Med Chem Lett, 2021).
# The source made the active and inactive calls. The rule behind the calls is not given here.
# Key:
# HCC1806 [1] = experiment: Anticancer activity against human HCC1806 cells assessed as inhibition of cell growth at 10 uM measured by SRB method; type: functional
# MDA-MB-231 = experiment: Anticancer activity against human MDA-MB-231 cells assessed as inhibition of cell growth at 10 uM measured by SRB method; type: functional
# NCI-H1975 = experiment: Anticancer activity against human NCI-H1975 cells assessed as inhibition of cell growth at 10 uM measured by SRB method; type: functional
# HCC1806 [2] = experiment: Anticancer activity against human HCC1806 cells assessed as inhibition of cell proliferation; type: functional, cell-based
# HCT-116 = experiment: Anticancer activity against human HCT-116 cells assessed as inhibition of cell proliferation; type: functional, cell-based
# HeLa = experiment: Anticancer activity against human HeLa cells assessed as inhibition of cell proliferation; type: functional, cell-based
# A549 = experiment: Anticancer activity against human A549 cells assessed as inhibition of cell proliferation; type: functional, cell-based
# HCC1806 [3] = experiment: Anticancer activity against human HCC1806 cells assessed as inhibition of cell proliferation at 2 to 10 uM measured after 48 hrs by SRB assay; type: functional, cell-based; conditions: dose 2-10 µM
# Summary of the method: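 HCC1806 cells were exposed to the compound for 24, 48 and 72 h. Proliferation inhibition rate was read by SRB assay at each time point. Experimental triplicates, shown with SD.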
# HCC1806 [4] = experiment: Cell cycle arrest in human HCC1806 cells assessed as increase in cell population at G2/M phase at 2.5 to 5 uM measured after 12 hrs by flowcytometry method; type: functional, cell-based; conditions: dose 2.5-5 µM
# Summary of the method: (§1)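 HCC1806 cells were treated with the compound for 12 h. Cell-cycle distribution was determined by flow cytometry, and the phase fractions were quantified from experimental duplicates with SD.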
# HCC1806 [5] = experiment: Cell cycle arrest in human HCC1806 cells assessed as decrease in cell population at G1 phase at 2.5 to 5 uM measured after 12 hrs by flowcytometry method; type: functional, cell-based; conditions: dose 2.5-5 µM; summary of the method: as §1
# HCC1806 [6] = experiment: Cell cycle arrest in human HCC1806 cells assessed as decrease in cell population at S phase at 2.5 to 5 uM measured after 12 hrs by flowcytometry method; type: functional, cell-based; conditions: dose 2.5-5 µM; summary of the method: as §1
# HCC1806 [7] = experiment: Cell cycle arrest in human HCC1806 cells assessed as increase in p21 accumulation at 2.5 to 5 uM measured after 12 hrs by western blot assay; type: functional, cell-based; conditions: dose 2.5-5 µM
# Summary of the method: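 HCC1806 cells were exposed to the compound for 12 h. p21 protein level was detected by immunoblotting, with β-actin as the loading control.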
smiles,measurement,setting,value
CN1CCN(c2ccc(C3=NN(S(=O)(=O)c4ccc(C#N)cc4)C(c4ccc(N(C)C)cc4)C3)cc2)CC1 (configuration not stated),inhibition at 10 µM,HCC1806 [1],99.8%
same,inhibition at 10 µM,MDA-MB-231,99.8%
same,inhibition at 10 µM,NCI-H1975,100%
same,IC50,HCC1806 [2],2.99 µM
same,IC50,HCT-116,3.6 µM
same,IC50,HeLa,3 µM
same,IC50,A549,3.6 µM
same,Activity,HCC1806 [3],Active
same,Activity,HCC1806 [4],Active
same,Activity,HCC1806 [5],Active
same,Activity,HCC1806 [6],Active
same,Activity,HCC1806 [7],Active
